BaF3 parental: counter-screen for JAK2V617F inhibitors: parental Ba/F3 viability inhibitors | CellTiter-Glo ATP luminescence | inhibition, % at 5.6 µM | hit rate 1.1% among 220,000 | AID 1486;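 active = inhibition above a per-campaign cutoff, the mean inhibition of all tested compounds plus 3 SD, cut at about 27% in these data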;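 also: 0% = DMSO wells and 100% = JAK Inhibitor I control wells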
APP transl inh: APP translation inhibition; AID 1285; inhibition, % at 2 µM; SH-SY5Y APP 5'UTR-luciferase reporter, luminescence; hit rate 0.82% among 190,000;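 active = inhibition above a set limit, derived from the sample mean plus 3 SD, cut at about 45% in these data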
Ba/F3 V617F tox: reduce viability of Ba/F3 cells dependent on JAK2V617F. inhibition, % at 5.6 µM. AID 1446. hit rate 1.1% among 220,000. Ba/F3 EpoR-JAK2V617F viability, ATP luminescence;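 active = inhibition above the campaign mean plus 3 SD over all tested compounds, cut at about 24% in these data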;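 also: cytokine-independent growth of Ba/F3 cells driven by EpoR plus mutant JAK2; 0% = DMSO-treated cells and 100% = JAK inhibitor I control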
Lmaj promast: reduces viability of Leishmania major promastigotes | AID 1063 | hit rate 9% among 200,000 | inhibition, % at 10 µM | resazurin fluorescence viability; in the data active = inhibition above about 50%;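 also: promastigotes grown with compound for 44 hours at 28 °C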
bCat nuc transl: alters nuclear translocation of beta-catenin in HeLa cells. immunofluorescence imaging. nuclear translocation activity, % at 5 µM. hit rate 0.3% among 190,000. AID 1665;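 active = nuclear translocation activity above 50% at 5 µM, with a well cell count of 50 or more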;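 also: per-cell ratio of nuclear to cytoplasmic median beta-catenin stain intensity; plate controls were DMSO negative control for no effect and GSK-3 inhibitor IX positive control for full effect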
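assay system = human HeLa cells, endogenous beta-catenin | times = compound treatment 24 h, 37°C, 5% CO2 | detection = Anti-beta-catenin immunofluorescence on PFA-fixed, Triton-permeabilized cells, DAPI nuclei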
MT stabilizer: stabilizes microtubules in HeLa cells. HeLa tubulin immunostaining HCS, 24 h; share of cells brighter than vehicle mean+2SD. % tubulin-high responders, % at 10 µM. hit rate 0.83% among 200,000;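 active = plate Z-score above 3 for both tubulin-high and condensed-nucleus cell shares, with cell loss under 80%, at 10 µM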;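 also: anti alpha tubulin signal scored within the nucleus-defined area of each cell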
L major 1uM: L. major promastigote growth inhibition, 1 uM repeat. shares compounds with Lmaj promast. resazurin fluorescence, 48 h. inhibition, % at 1 µM. hit rate 13% among 1,100;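 active = inhibition above about 50% in both repeat tests, limit read from the data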
Numbers without * were called inactive; . = no result given. Sampled rows, rich in hits. Any-hit rate of the full collection: about 9.6%.

SMILES | BaF3 parental | APP transl inh | Ba/F3 V617F tox | Lmaj promast | bCat nuc transl | MT stabilizer | L major 1uM
CCn1c(SCC(=O)c2c[nH]c3ccccc23)nnc1-c1cccs1 | 2.8 | -13.9 | 1.2 | 0.3 | -0.2 | 4.2 | .
c1ccc(N2CCN(c3ccccc3)C2c2cccs2)cc1 | 5.4 | -24.0 | -1.6 | 93.9* | -0.9 | 5.7 | -5.9
Cc1ccc(S(=O)(=O)NC(N)=NCCc2ccc(Cl)cc2)cc1C | 7.6 | -13.3 | -1.5 | 51.5* | 0.5 | 2.6 | -20.4
CCOC(=O)c1nnn(-c2nonc2-n2cccc2)c1CCl | -2.7 | -19.6 | -3.0 | 99.8* | 29.1 | 7.4 | 57.4*
C/C(=N\N1CCN(C2c3ccccc3-c3ccccc32)CC1)c1ccco1 | 0.9 | 12.6 | -0.8 | 2.7 | 0.3 | 3.6 | .
CCn1c(-c2ccc(N(C)C)cc2)nc2ccccc21 | 67.8* | -95.6 | 77.9* | 96.9* | 0.6 | 3.9 | 21.8
CCNC(=O)c1ccc2c(c1)C1C3CCC(C3)C1C(c1ccccc1)N2 (configuration not stated) | 9.4 | -4.1 | 1.8 | 21.9 | 0.8 | 0.9 | .
O=C(CSc1nnc(C2CC2)n1Cc1ccco1)NCC(F)(F)F | 6.0 | 8.0 | -1.8 | -5.9 | 2.3 | 2.9 | .
COC(=O)Cc1c[nH]c2cccc(OCC(O)CN(Cc3ccccc3)C(C)C)c12 (configuration not stated) | 3.7 | 14.2 | 3.7 | 98.0* | 0.3 | 5.6 | -14.1
O=C(OCc1ccccc1)c1cn(-c2ccccc2)nc1-c1ccncc1 | 6.0 | 13.5 | 0.5 | 68.6* | -4.0 | 2.5 | 9.2
CCCCN(CCCC)S(=O)(=O)c1c(C)[nH]c(=O)[nH]c1=O | 0.3 | -2.5 | -4.6 | -14.0 | -0.3 | 3.7 | .
O=S1(=O)N=C(Nc2ccc(O)c(CN3CCCCC3)c2)c2ccccc21 | 2.7 | 13.0 | -1.4 | 55.4* | -1.6 | 5.6 | -2.4
CCOC(=O)c1cnn(-c2nc(SC)nc3sc4c(c23)CCCC4)c1N | 1.5 | 12.8 | -4.0 | 59.7* | -0.8 | 7.8 | -0.7
O=C(O)Cc1ccc2sc(-c3ccccc3)nc2c1 | 9.4 | -3.3 | 2.2 | 72.0* | . | 1.0 | -5.7
CC1(C)CN(c2cccc(Br)c2)C1=O | 3.1 | 16.7 | -0.5 | 2.8 | -1.8 | 4.1 | .
CC(=O)c1c(C)n(-c2ccccc2)c2ccc(OCC(O)CN3CCOCC3)cc12 (configuration not stated) | 0.9 | -2.1 | -0.9 | 5.5 | -10.1 | 1.3 | .
CCN1CCCC1CN=Cc1c(O)n(-c2ccccc2)c(=O)c2ccccc12 (configuration not stated) | 1.1 | -18.9 | -2.1 | 55.4* | . | 1.3 | 3.4
CC(C)c1ccccc1NC(=S)N1CCN(S(=O)(=O)c2cccs2)CC1 | 4.6 | 5.2 | -3.7 | 2.2 | -0.8 | 1.6 | .
CN1CCCC(OC(=O)c2cccc(Cl)c2)C1 (configuration not stated) | -4.4 | . | 1.0 | . | -2.8 | . | .
Cn1cccc1Cc1nnc(SCC(=O)Nc2ccc(F)cc2)n1CCc1ccccc1 | 0.8 | 9.1 | -6.6 | 56.2* | -2.6 | 2.8 | -8.6
Cc1ccc(CNc2ccc(N3CCOCC3)cc2)s1 | 0.9 | -83.8 | -0.9 | 80.7* | -4.2 | 4.5 | -6.5
COc1ccccc1/C=C/CN1CCCC(CO)(Cc2cccc(Cl)c2)C1 (configuration not stated) | 6.1 | 4.6 | 0.8 | 82.3* | 0.9 | 3.7 | 42.2
Cc1noc2ncnc(Sc3ccc(Br)cc3)c12 | 1.7 | -16.8 | 3.6 | 67.1* | -4.5 | 4.0 | 32.4
CC(C)C(=O)Nc1c2c(nc3c1CCC3)CCCC2 | 10.1 | 11.5 | 1.0 | -6.2 | -7.6 | 1.5 | .
O=C(O)CC(NC(=S)NCc1ccccc1)C(=O)O (configuration not stated) | 2.2 | 10.5 | -1.0 | 80.2* | -2.1 | 2.0 | 3.9
NC(=O)CN(N=Nc1cccc([N+](=O)[O-])c1)c1cccc([N+](=O)[O-])c1 | -1.1 | 6.0 | 1.4 | 55.0* | 0.3 | 3.7 | 28.0
O=C(Nc1nc(-c2cccc([N+](=O)[O-])c2)cs1)C(c1ccccc1)c1ccccc1 | 1.1 | -8.8 | -0.5 | 58.6* | 3.6 | 2.2 | -2.3
Cc1cc(-c2csc(NC(=O)c3cc4ccccc4o3)n2)c(C)n1C | 4.5 | -8.2 | 0.3 | -1.1 | -1.0 | 4.9 | .
COc1ccc(S(=O)(=O)N2CCN(Cc3ccccc3)CC2)cc1 | -0.1 | 8.0 | -5.0 | 8.4 | -4.0 | 5.0 | .

Bioassay records as filed in PubChem.
